From ChEMBL document CHEMBL3227985, “N-Alkylated 2-aminotetralins: central dopamine-receptor stimulating activity” (J Med Chem, 1979)
Activity calls are given as the source filed them. No cut-off for these calls is given here.

Legend:
Rattus norvegicus [1] = assay: Central dopamine receptor stimulating activity in Sprague-Dawley rat assessed as reduction in DOPA accumulation in limbic region of brain at 2 umol/kg, sc by spectrophotometric method; format: functional; conditions: Limbic system
Summary of the method: (§1)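 Male Sprague-Dawley rats (200-350 g), reserpinized. Compounds dissolved in saline immediately before use, neutral pH, 10 mL/kg, given sc over a dose range. Aromatic-L-amino-acid decarboxylase inhibited (100 mg/kg). Dopa and 5-HTP accumulation measured spectrophotometrically in striatum, limbic forebrain and remaining hemispheral portions. ED50 = dose giving 50% of maximal reduction versus control portions, estimated from dose-response curves. Experiments run 9–12 a.m.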

Rattus norvegicus [2] = assay: Central noradrenaline receptor stimulating activity in Sprague-Dawley rat assessed as reduction in DOPA accumulation in hemispheral portion of cerebrum at 2 umol/kg, sc by spectrophotometric method; format: functional, organism-based; summary of the method: as §1
Rattus norvegicus [3] = assay: Central serotonin receptor stimulating activity in Sprague-Dawley rat assessed as reduction in 5-HTP accumulation in limbic region of brain at 2 umol/kg, sc by spectrophotometric method; format: functional, organism-based; conditions: Limbic system; summary of the method: as §1
Rattus norvegicus [4] = assay: Central serotonin receptor stimulating activity in Sprague-Dawley rat assessed as reduction in 5-HTP accumulation in striatum of brain at 2 umol/kg, sc by spectrophotometric method; format: functional, organism-based; summary of the method: as §1
Rattus norvegicus [5] = assay: Central serotonin receptor stimulating activity in Sprague-Dawley rat assessed as reduction in 5-HTP accumulation in hemispheral portion of cerebrum at 2 umol/kg, sc by spectrophotometric method; format: functional, organism-based; summary of the method: as §1
Rattus norvegicus [6] = assay: Toxicity in sc dosed Sprague-Dawley rat assessed as gross behaviour at ED50; format: organism-based; conditions: in vivo
Rattus norvegicus [7] = assay: Central dopamine receptor stimulating activity in Sprague-Dawley rat assessed as reduction in DOPA accumulation in striatum of brain at 2 umol/kg, sc by spectrophotometric method; format: functional; summary of the method: as §1
Rattus norvegicus [8] = assay: Central dopamine receptor stimulating activity in reserpenized Sprague-Dawley rat assessed as duration of action of motor activity at 2 umol/kg, sc measured 6 hrs post-reserpine challenge by motility meter analysis; format: functional
Summary of the method: (§2)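 Male Sprague-Dawley rats (200-350 g) given reserpine 10 mg/kg ip 6 h before testing. Drug in saline, 2 µmol/kg sc in the neck. Rats then placed singly in photocell motility meters. Counts recorded per 5-min period until effect ceased (<10 counts/5 min), giving duration and AUC. Means of four to six recordings. Testing 1–6 p.m.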

Rattus norvegicus [9] = assay: Central dopamine receptor stimulating activity in reserpenized Sprague-Dawley rat assessed as latency period of motor activity at 2 umol/kg, sc measured 6 hrs post-reserpine challenge by motility meter analysis; format: functional; summary of the method: as §2

Structure (SMILES)	ED50 (Rattus norvegicus [1])	Activity (Rattus norvegicus [2])	Activity (Rattus norvegicus [3])	Activity (Rattus norvegicus [4])	Activity (Rattus norvegicus [5])	Activity (Rattus norvegicus [6])	ED50 (Rattus norvegicus [7])	Time (Rattus norvegicus [8])	Time (Rattus norvegicus [9])
Br.NC1CCc2c(O)cccc2C1 (stereo not drawn)	> 5 µmol/kg	inactive	inactive	inactive	inactive	Non-toxic			
COc1cccc2c1CCC(N)C2.Cl (stereo not drawn)		inactive	inactive	inactive	inactive	Non-toxic			
CCCCCN(CCC)C1CCc2c(cccc2OC)C1.O=C(O)C(=O)O (stereo not drawn)	0.092 µmol/kg	inactive	inactive	inactive	inactive	Non-toxic	0.101 µmol/kg	93 min	15 min
CCCCCNC1CCc2c(cccc2OC)C1.Cl (stereo not drawn)		inactive	inactive	inactive	inactive	Non-toxic			
Br.CN(C)C1CCc2c(O)cccc2C1 (stereo not drawn)	0.39 µmol/kg	inactive	inactive	inactive	inactive	Non-toxic	0.19 µmol/kg		
Br.CCNC1CCc2c(O)cccc2C1 (stereo not drawn)	0.072 µmol/kg	inactive	inactive	inactive	inactive	Non-toxic	0.066 µmol/kg	50 min	3 min
CCCN(CCc1ccccc1)C1CCc2c(O)cccc2C1.Cl (stereo not drawn)	0.022 µmol/kg	inactive	inactive	inactive	inactive	Non-toxic	0.017 µmol/kg	53 min	0 min
Br.CNC1CCc2c(O)cccc2C1 (stereo not drawn)	1.1 µmol/kg	inactive	inactive	inactive	inactive	Non-toxic	1.2 µmol/kg		
Br.CCCN(CCC)C1CCc2c(ccc(O)c2O)C1 (stereo not drawn)	0.007 µmol/kg	inactive	inactive	inactive	inactive	Non-toxic	0.007 µmol/kg	193 min	0 min
CCCN(CC(C)(C)C)C1CCc2c(O)cccc2C1.Cl (stereo not drawn)	0.2 µmol/kg	inactive	inactive	inactive	inactive	Non-toxic	0.12 µmol/kg	68 min	9 min
CCCCCN(CCC)C1CCc2c(O)cccc2C1.Cl (stereo not drawn)	0.01 µmol/kg	inactive	inactive	inactive	inactive	Non-toxic	0.019 µmol/kg	75 min	0 min
CCN(CC)C1CCc2c(cccc2OC)C1.Cl (stereo not drawn)		inactive	inactive	inactive	inactive	Non-toxic			
CCCNC1CCc2c(cccc2OC)C1.Cl (stereo not drawn)	0.37 µmol/kg	inactive	inactive	inactive	inactive	Non-toxic	0.43 µmol/kg		
Br.CCCCNC1CCc2c(O)cccc2C1 (stereo not drawn)	> 5 µmol/kg	inactive	inactive	inactive	inactive	Non-toxic			
CCCCN(CCCC)C1CCc2c(cccc2OC)C1.Cl (stereo not drawn)		inactive	inactive	inactive	inactive	Non-toxic			
CCCN(C(C)C)C1CCc2c(cccc2OC)C1.Cl (stereo not drawn)		inactive	inactive	inactive	inactive	Non-toxic			
Br.CCCCCNC1CCc2c(O)cccc2C1 (stereo not drawn)	> 5 µmol/kg	inactive	inactive	inactive	inactive	Non-toxic			
CCCN(CCC)C1CCc2c(ccc(OC)c2OC)C1.Cl (stereo not drawn)	0.057 µmol/kg	inactive	inactive	inactive	inactive	Non-toxic	0.058 µmol/kg		

Structure (SMILES)	ED50 (Rattus norvegicus [1])	Activity (Rattus norvegicus [2])	Activity (Rattus norvegicus [3])	Activity (Rattus norvegicus [4])	Activity (Rattus norvegicus [5])	Activity (Rattus norvegicus [6])	ED50 (Rattus norvegicus [7])	Time (Rattus norvegicus [8])	Time (Rattus norvegicus [9])
Br.CCCNC1CCc2c(O)cccc2C1 (stereo not drawn)	0.04 µmol/kg	inactive	inactive	inactive	inactive	Non-toxic	0.046 µmol/kg	45 min	0 min
COc1cccc2c1CCC(N1CCCCC1)C2.Cl (stereo not drawn)		inactive	inactive	inactive	inactive	Non-toxic			
COc1cccc2c1CCC(N(C)C)C2.Cl (stereo not drawn)		inactive	inactive	inactive	inactive	Non-toxic			
COc1cccc2c1CCC(NC(C)C)C2.Cl (stereo not drawn)	> 5 µmol/kg	inactive	inactive	inactive	inactive	Non-toxic			
Br.CCCCCN(C)C1CCc2c(O)cccc2C1 (stereo not drawn)	0.37 µmol/kg	inactive	inactive	inactive	inactive	Non-toxic	0.28 µmol/kg		
Br.Oc1cccc2c1CCC(N1CCCCC1)C2 (stereo not drawn)	> 5 µmol/kg	inactive	inactive	inactive	inactive	Non-toxic			
CCCCNC1CCc2c(cccc2OC)C1.Cl (stereo not drawn)		inactive	inactive	inactive	inactive	Non-toxic			
CCCCCN(C)C1CCc2c(cccc2OC)C1.Cl (stereo not drawn)		inactive	inactive	inactive	inactive	Non-toxic			
Br.CCCN(C(C)C)C1CCc2c(O)cccc2C1 (stereo not drawn)	0.07 µmol/kg	inactive	inactive	inactive	inactive	Non-toxic	0.087 µmol/kg	55 min	4 min
CCCN(CC(C)(C)C)C1CCc2c(cccc2OC)C1.Cl (stereo not drawn)	0.19 µmol/kg	inactive	inactive	inactive	inactive	Non-toxic	0.19 µmol/kg		
Br.CCN(C)C1CCc2c(O)cccc2C1 (stereo not drawn)	0.074 µmol/kg	inactive	inactive	inactive	inactive	Non-toxic	0.053 µmol/kg	31 min	3 min
CNC1CCc2c(cccc2OC)C1.Cl (stereo not drawn)		inactive	inactive	inactive	inactive	Non-toxic			
CCN(C)C1CCc2c(cccc2OC)C1.Cl (stereo not drawn)		inactive	inactive	inactive	inactive	Non-toxic			
Br.CC(C)NC1CCc2c(O)cccc2C1 (stereo not drawn)	> 5 µmol/kg	inactive	inactive	inactive	inactive	Non-toxic			
CCCN(CCc1ccccc1)C1CCc2c(cccc2OC)C1.Cl (stereo not drawn)	0.29 µmol/kg	inactive	inactive	inactive	inactive	Non-toxic	0.24 µmol/kg		
Br.CCCCN(CCCC)C1CCc2c(O)cccc2C1 (stereo not drawn)	2.9 µmol/kg	inactive	inactive	inactive	inactive	Non-toxic	2.7 µmol/kg		
CCNC1CCc2c(cccc2OC)C1.Cl (stereo not drawn)		inactive	inactive	inactive	inactive	Non-toxic			
